Assay results reported in paper PMC5498144 (BMB Reports, 2017).

What was measured:
PTPN2 [1] = target: T1, PTPN2 (Homo sapiens, UniProt P17706); assay: DARTS assay; format: binding; conditions: 1 μM pretreatment 20 min, then trypsin on ice; PTPN2/trypsin 100:1
T1 sequence (P17706 1-415): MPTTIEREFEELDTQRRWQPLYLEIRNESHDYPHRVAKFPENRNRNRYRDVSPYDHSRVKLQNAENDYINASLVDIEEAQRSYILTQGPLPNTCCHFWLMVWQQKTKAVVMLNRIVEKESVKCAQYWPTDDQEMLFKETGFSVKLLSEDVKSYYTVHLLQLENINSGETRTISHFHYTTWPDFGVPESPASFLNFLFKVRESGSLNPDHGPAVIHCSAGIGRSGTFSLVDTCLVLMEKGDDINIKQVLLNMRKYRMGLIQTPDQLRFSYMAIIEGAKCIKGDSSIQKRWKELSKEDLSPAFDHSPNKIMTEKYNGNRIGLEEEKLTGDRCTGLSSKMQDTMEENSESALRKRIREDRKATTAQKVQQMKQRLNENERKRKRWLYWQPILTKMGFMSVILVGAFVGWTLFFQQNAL

[2] = system: PTPN2-mediated dephosphorylation of STAT3 at Tyr-705; format: cell-based, human; conditions: HEK 293 cells with FLAG-PTPN2, 1.5 μM 6 h, then IL-6 10 ng/ml 30 min
Method in brief: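 HEK 293 cells transfected with FLAG-PTPN2 wild type or catalytically dead C216S plasmid using polyethylenimine. After 42 h, treated with test compound (1.5 μM) for 6 h, then IL-6 (10 ng/ml) for 30 min. Cells lysed in PTP lysis buffer. Immunoblots probed for phospho-STAT3 Tyr-705 and total STAT3, detected by ECL and quantified by densitometry relative to the IL-6-stimulated group.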

CD45 = target: T2, CD45 (Homo sapiens, UniProt P08575); assay: In vitro phosphatase assay with OMFP as substrate; format: biochemical
T2 sequence (P08575 653-912 limits assumed): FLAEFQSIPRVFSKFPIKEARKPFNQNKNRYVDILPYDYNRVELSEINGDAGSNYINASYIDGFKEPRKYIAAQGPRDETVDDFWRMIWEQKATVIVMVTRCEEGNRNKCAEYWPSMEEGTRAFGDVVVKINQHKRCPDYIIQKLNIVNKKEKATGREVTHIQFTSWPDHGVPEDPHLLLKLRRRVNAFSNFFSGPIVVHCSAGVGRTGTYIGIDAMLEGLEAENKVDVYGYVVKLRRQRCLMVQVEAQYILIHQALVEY
Method in brief: (§1)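 His-tagged human PTPs expressed in E. coli BL21(DE3)-RIL (1 mM IPTG, 37°C, 3 h) and Ni-NTA purified. 100 nM enzyme in 30 mM Tris-HCl pH 7.0, 75 mM NaCl, 1 mM EDTA, 0.4 mM DTT, 0.132% BSA, 1% DMSO final. Test compound (water-dissolved; 0, 5, 10 μM) present; started with 100 μM OMFP; 30 min at 37°C. Fluorescence ex 495/em 535 nm; triplicates; IC50 by curve fitting.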

SSH3 = target: T3, SSH3 (Homo sapiens, UniProt Q8TE77); assay: In vitro phosphatase assay with OMFP as substrate; format: biochemical
T3 sequence (Q8TE77 1-659): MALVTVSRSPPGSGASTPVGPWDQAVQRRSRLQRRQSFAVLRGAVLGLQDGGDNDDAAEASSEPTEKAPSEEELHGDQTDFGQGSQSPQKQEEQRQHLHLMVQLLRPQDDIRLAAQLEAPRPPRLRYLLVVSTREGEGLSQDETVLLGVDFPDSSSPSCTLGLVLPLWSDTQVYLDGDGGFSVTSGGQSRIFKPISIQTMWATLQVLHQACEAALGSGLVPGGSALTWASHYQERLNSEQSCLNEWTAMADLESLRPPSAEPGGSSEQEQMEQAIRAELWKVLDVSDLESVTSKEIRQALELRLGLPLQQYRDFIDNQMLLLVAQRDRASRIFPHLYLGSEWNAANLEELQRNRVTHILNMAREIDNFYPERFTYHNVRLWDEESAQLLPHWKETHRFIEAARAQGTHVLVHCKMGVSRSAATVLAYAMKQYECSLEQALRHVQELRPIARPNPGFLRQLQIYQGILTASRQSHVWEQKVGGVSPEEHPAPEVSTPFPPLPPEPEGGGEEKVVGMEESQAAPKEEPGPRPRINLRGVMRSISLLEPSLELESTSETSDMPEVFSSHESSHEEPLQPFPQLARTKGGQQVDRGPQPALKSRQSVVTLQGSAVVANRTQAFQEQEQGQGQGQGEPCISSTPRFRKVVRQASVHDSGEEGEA
Method in brief: as §1

Laforin = target: T4, Laforin (Homo sapiens, UniProt O95278); assay: In vitro phosphatase assay with OMFP as substrate; format: biochemical
T4 sequence (O95278 1-331): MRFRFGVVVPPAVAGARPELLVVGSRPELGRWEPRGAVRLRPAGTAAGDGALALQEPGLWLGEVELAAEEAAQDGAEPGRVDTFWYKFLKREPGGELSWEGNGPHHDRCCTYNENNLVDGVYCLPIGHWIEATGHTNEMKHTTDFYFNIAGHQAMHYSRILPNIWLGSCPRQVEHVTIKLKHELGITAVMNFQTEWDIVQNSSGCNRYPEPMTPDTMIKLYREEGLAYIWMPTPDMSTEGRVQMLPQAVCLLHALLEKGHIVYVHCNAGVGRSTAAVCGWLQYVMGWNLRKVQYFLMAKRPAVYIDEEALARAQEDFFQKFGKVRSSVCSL
Method in brief: as §1

Cdc25B = target: T5, Cdc25B (Homo sapiens, UniProt P30305); assay: In vitro phosphatase assay with OMFP as substrate; format: biochemical
T5 sequence (P30305 1-580): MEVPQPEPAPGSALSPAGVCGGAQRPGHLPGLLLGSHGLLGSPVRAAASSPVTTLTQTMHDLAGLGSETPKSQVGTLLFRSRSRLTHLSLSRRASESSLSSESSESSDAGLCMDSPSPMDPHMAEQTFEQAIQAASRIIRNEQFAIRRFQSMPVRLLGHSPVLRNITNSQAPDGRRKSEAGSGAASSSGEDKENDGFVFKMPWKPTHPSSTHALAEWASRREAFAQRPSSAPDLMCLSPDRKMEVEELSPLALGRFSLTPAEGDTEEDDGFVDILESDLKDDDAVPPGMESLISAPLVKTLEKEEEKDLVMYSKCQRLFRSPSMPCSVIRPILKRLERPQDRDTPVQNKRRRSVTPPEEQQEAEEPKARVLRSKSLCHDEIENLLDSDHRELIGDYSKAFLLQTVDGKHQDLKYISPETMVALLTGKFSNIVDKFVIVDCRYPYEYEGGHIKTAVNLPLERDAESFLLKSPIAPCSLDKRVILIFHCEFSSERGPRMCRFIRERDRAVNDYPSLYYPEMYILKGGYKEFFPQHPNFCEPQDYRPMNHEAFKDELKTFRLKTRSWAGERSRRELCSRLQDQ
Method in brief: as §1

HEK 293 cells = assay: Cell viability assay; format: cell-based, human; conditions: 6 h, up to 1.5 μM (tested 1, 1.5, 2, 3 μM)
Method in brief: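 HEK 293 cells grown in DMEM with 10% FBS and 1% penicillin/streptomycin under 5% CO2. Seeded at 1.5 × 10^6 cells/well and left overnight, then exposed to test compound (1, 1.5, 2, 3 μM) for 6 h. Water-soluble tetrazolium reagent added for 1 h at 37°C; absorbance read at 450 nm against a 650 nm reference. Mean ± SEM of three independent experiments; Student's t-test versus untreated.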

PTEN = PTEN (Homo sapiens, UniProt P60484); assay: In vitro phosphatase assay with OMFP as substrate; format: biochemical
Method in brief: as §1

DUSP23 = target: T6, DUSP23 (Homo sapiens, UniProt Q9BVJ7); assay: In vitro phosphatase assay with OMFP as substrate; format: biochemical
T6 sequence (Q9BVJ7 1-150): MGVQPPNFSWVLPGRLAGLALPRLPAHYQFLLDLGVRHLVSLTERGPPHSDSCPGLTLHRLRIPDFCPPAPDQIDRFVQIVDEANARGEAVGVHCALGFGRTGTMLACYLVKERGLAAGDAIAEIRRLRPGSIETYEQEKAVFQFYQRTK
Method in brief: as §1

DUSP18 = target: T7, DUSP18 (Homo sapiens, UniProt Q8NEJ0); assay: In vitro phosphatase assay with OMFP as substrate; format: biochemical
T7 sequence (Q8NEJ0 1-188): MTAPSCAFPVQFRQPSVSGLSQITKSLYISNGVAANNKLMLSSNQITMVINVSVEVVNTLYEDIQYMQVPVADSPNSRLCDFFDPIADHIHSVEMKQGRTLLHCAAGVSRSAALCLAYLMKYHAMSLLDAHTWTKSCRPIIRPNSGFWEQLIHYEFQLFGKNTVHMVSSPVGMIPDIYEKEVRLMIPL
Method in brief: as §1

PTPN2 [3] = target: T1, PTPN2; assay: Kinetic analysis; format: biochemical
DUSP3 = DUSP3 (Homo sapiens, UniProt P51452); assay: In vitro phosphatase assay with OMFP as substrate; format: biochemical
Method in brief: as §1

DUSP8 = target: T8, DUSP8 (Homo sapiens, UniProt Q13202); assay: In vitro phosphatase assay with OMFP as substrate; format: biochemical
T8 sequence (Q13202 1-625): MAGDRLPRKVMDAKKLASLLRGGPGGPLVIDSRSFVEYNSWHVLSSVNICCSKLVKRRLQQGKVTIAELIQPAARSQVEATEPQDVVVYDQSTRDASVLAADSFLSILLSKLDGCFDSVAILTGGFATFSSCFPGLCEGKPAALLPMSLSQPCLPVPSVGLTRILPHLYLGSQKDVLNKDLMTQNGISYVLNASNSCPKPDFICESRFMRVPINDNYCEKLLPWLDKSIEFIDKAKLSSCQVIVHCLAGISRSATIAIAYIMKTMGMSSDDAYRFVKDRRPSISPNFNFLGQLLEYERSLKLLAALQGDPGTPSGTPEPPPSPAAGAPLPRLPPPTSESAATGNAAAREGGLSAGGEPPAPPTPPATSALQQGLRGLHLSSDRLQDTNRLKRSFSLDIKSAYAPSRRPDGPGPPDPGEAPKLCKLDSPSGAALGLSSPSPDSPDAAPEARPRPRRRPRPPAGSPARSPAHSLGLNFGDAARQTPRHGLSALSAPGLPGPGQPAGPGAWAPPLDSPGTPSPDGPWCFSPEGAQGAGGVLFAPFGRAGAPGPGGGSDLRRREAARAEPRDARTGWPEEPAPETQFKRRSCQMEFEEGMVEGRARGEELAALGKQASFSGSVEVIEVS
Method in brief: as §1

PTEN, sequence (P60484 whole entry, species assumed): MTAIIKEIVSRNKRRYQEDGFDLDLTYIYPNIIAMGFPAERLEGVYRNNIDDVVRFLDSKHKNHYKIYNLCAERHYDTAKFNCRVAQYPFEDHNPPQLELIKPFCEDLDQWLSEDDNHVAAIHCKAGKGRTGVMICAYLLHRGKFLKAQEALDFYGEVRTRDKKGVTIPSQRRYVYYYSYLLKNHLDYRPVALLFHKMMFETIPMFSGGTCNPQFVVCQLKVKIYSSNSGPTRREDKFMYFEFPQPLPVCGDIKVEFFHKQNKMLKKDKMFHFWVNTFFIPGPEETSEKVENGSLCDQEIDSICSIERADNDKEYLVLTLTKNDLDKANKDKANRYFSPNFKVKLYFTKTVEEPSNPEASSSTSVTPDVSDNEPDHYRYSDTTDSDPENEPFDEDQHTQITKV
DUSP3, sequence (P51452 whole entry, species assumed): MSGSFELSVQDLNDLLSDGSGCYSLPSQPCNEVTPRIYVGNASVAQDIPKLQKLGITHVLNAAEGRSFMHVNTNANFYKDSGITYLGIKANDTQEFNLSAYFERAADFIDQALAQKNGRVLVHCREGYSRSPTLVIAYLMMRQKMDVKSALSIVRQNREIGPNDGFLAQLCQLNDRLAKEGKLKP

| IC50 (CD45) [µM] | IC50 (SSH3) [µM] | IC50 (Laforin) [µM] | IC50 (Cdc25B) [µM] | IC50 (PTEN) [µM] | IC50 (DUSP23) [µM] | IC50 (DUSP18) [µM] | Ki (PTPN2 [3]) [µM] | IC50 (DUSP3) [µM] | IC50 (DUSP8) [µM] | SMILES | Proteolysis of PTPN2 by trypsin (DARTS) (PTPN2 [1]) | PTPN2-mediated dephosphorylation of STAT3 at Tyr-705 [2] | Cytotoxic effects (cell viability) (HEK 293 cells) |
| --- | --- | --- | --- | --- | --- | --- | --- | --- | --- | --- | --- | --- | --- |
| – | – | – | – | – | – | – | – | – | – | O=S(=O)(F)Cc1ccccc1 [PMSF, phenylmethylsulfonyl fluoride] | decreased | – | – |
| 0.86 ± 0.03 | > 50 | > 100 | > 50 | 1.78 ± 0.34 | > 50 | > 50 | 0.76 ± 0.08 | > 50 | > 50 | CC(C)(C)C(=O)Nc1ccc2c(c1)C(=O)C(=O)c1ccccc1-2 [PTP inhibitor XIX, N-[9, 10-dioxo-9, 10-dihydro-phenanthren-2-yl]-2,2-dimethyl-propionamide] | – | inhibited | no apparent cytotoxic effects |
